# Activity calls are given as the source filed them. No cut-off for these calls is given here.
# Columns and labels:
# Staphylococcus aureus [1] = assay: Antibacterial activity against methicillin-resistant Staphylococcus aureus; assay type: functional, organism-based
# Staphylococcus aureus [2] = assay: Antibacterial activity against methicillin-sensitive Staphylococcus aureus; assay type: functional, organism-based
# RAW264.7 [3] = assay: Inhibition of LPS-induced NO production in mouse RAW264.7 cells incubated 1 hr prior to LPS challenge measured after 20 hrs by Griess assay; assay type: functional, cell-based
# Outline: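 RAW 264.7 cells seeded at 10^6 cells/mL and grown 20 h before compound (DMSO stock diluted 20-fold in medium). After 1 h pretreatment, LPS (10 μg/mL stock, 10 μL/well) added, then 20 h further incubation. Supernatant nitrite read by Griess reagent, 20 min at 23 °C, absorbance 550 nm, against 0–100 μM nitrite standards. Output expressed as % of solvent control; triplicate, mean and SD.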
# NIH3T3 = assay: Inhibition of A23187-induced prostaglandin E2 production in Swiss albino mouse 3T3 cells; assay type: functional, cell-based
# RAW264.7 [4] = assay: Inhibition of LPS-induced TNF-alpha production in mouse RAW264.7 cells; assay type: functional, cell-based
# [5] = Solubility of the compound; assay type: physicochemical
# RAW264.7 [6] = assay: Cytotoxicity against mouse RAW264.7 cells after 24 hrs by ATPLite assay; assay type: cell-based; settings: RAW264.7, 24 h
# Outline: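 RAW 264.7 cells in colour-free DMEM with 10% FBS, 2 mM L-glutamine, 1 mM pyruvate, penicillin/streptomycin; 30 000 cells/well, compounds from DMSO stocks diluted 20-fold in medium, six concentrations; 24 h at 37 °C, 5% CO2. Cellular ATP read by ATPlite luminescence after lysis and 10 min dark adaptation. Chlorambucil as positive control; triplicate; EC50 from curve fit.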
# Escherichia coli = assay: Antibacterial activity against Escherichia coli; assay type: functional, organism-based
# [7] = tested on: Staphylococcus epidermidis; assay: Antibacterial activity against Staphylococcus epidermidis; assay type: functional, organism-based
# RAW264.7 [8] = assay: Selectivity index, ratio of EC50 for mouse RAW264.7 cells to IC50 for mouse RAW264.7 cells assessed as LPS-induced NO production; assay type: functional
# Outline: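 Index is cytotoxicity EC50 in RAW 264.7 cells (24 h ATPlite) divided by the IC50 for inhibition of LPS-induced nitrite production in the same cells (Griess readout).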
# Pseudomonas aeruginosa = assay: Antibacterial activity against Pseudomonas aeruginosa; assay type: functional, organism-based
compound,measurement,setting,value
C/C(=C\COc1ccc2ccc(=O)oc2c1)C1=C(CN2CCCC2C(=O)O)C(=O)C(C)(C)O1 (mixture of isomers),Activity,Staphylococcus aureus [1],inactive
same,Activity,Staphylococcus aureus [2],inactive
same,IC50,RAW264.7 [3],23.4 µM
same,inhibition,NIH3T3,inactive
same,inhibition,RAW264.7 [4],inactive
same,solubility,[5],245 µg/mL
same,EC50,RAW264.7 [6],74.7 µM
same,Activity,Escherichia coli,inactive
same,Activity,[7],inactive
same,Selectivity Index,RAW264.7 [8],3.2
same,Activity,Pseudomonas aeruginosa,inactive

# Reference: ChEMBL document CHEMBL2407037, “Parvifloranines A and B, two 11-carbon alkaloids from Geijera parviflora” (J Nat Prod, 2013)
